{"source": "ChEMBL document CHEMBL3124845", "about": "“Synthesis, neuronal activity and mechanisms of action of halogenated enaminones” (Eur J Med Chem, 2014)", "key": {"Hippocampus [1]": {"test_system": "Hippocampus", "test": "Anticonvulsant activity in Sprague-Dawley rat hippocampus assessed as inhibition of population spike amplitude at 10 uM preincubated for 6 mins followed by compound washout measured after 10 mins by […]", "assay_type": "functional", "summary_of_the_method": "(§1)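 Extracellular recording of population spikes in coronal hippocampal slices from male Sprague-Dawley rats (100–150 g), aCSF 29–31 C. Spike amplitude measured from the positive peak to the negative tip; readings taken in control, 6 min into compound and 10 min after washout. Concentration-response run up to […]; mean and standard error.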"}, "Hippocampus [2]": {"test_system": "Hippocampus", "test": "Anticonvulsant activity in Sprague-Dawley rat hippocampus assessed as inhibition of population spike amplitude at >= 100 uM preincubated for 6 mins followed by compound washout measured after 10 mins by […]", "assay_type": "functional, tissue-based", "summary_of_the_method": "as §1"}, "[3]": {"test": "Anticonvulsant activity in Sprague-Dawley rat hippocampus CA1 pyramidal neurons assessed as suppression of EPSC amplitude at 10 uM at -60mV holding potential by voltage-clamp electrophysiology relative to control", "assay_type": "functional, Pyramidal neuron", "summary_of_the_method": "(§2)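 Coronal hippocampal slices ([…]) from halothane-anaesthetised male Sprague-Dawley rats (100–150 g), submerged in carbogenated aCSF at 29–31 C, 2–3 mL/min. Blind whole-cell patch of CA1 pyramidal cells with K-gluconate pipette solution (pH 7.3); voltage clamp near rest (60 mV). EPSCs evoked by afferent stimulation; two responses 30 s apart averaged; compound at […].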"}, "[4]": {"test": "Anticonvulsant activity in Sprague-Dawley rat hippocampus CA1 pyramidal neurons assessed as suppression of EPSC amplitude at 10 uM by voltage-clamp electrophysiology in presence of GABA-B receptor antagonist CGP55845", "assay_type": "functional, Pyramidal neuron"}, "Pyramidal neuron": {"test_system": "Pyramidal neuron", "test": "Anticonvulsant activity in Sprague-Dawley rat hippocampus CA1 pyramidal neurons assessed as suppression of EPSC amplitude at 10 uM at -60mV holding potential measured 15 to 20 mins post compound washout by voltage-clamp electrophysiology", "assay_type": "functional, cell-based", "summary_of_the_method": "as §2"}, "Hippocampus [5]": {"test_system": "Hippocampus", "test": "Anticonvulsant activity in Sprague-Dawley rat hippocampus assessed as inhibition of population spike amplitude preincubated for 6 mins followed by compound washout measured after 10 mins by […]", "assay_type": "functional, tissue-based", "summary_of_the_method": "as §1"}, "[6]": {"test": "Anticonvulsant activity in Sprague-Dawley rat hippocampus CA1 pyramidal neurons assessed as suppression of EPSC amplitude at 10 uM by voltage-clamp electrophysiology in presence of GABA transaminase inhibitor vigabatrin", "assay_type": "functional, Pyramidal neuron"}, "Mus musculus [7]": {"test_system": "Mus musculus", "test": "Anticonvulsant activity in CF1 mouse at <100 mg/kg, ip after 30 mins", "assay_type": "functional, organism-based", "summary_of_the_method": "(§3)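 Male CF1 mice; compound dissolved or suspended in 30% polyethylene glycol 400, given intraperitoneally at 30, 100 and 300 mg/kg. Protection scored in maximal electroshock and subcutaneous pentylenetetrazole seizure tests, with rotorod for neurotoxicity, read at 30 min and 4 h after dosing.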"}, "[8]": {"test": "Anticonvulsant activity in Sprague-Dawley rat hippocampus CA1 pyramidal neurons assessed as suppression of action potential firing frequency at 10 uM by voltage-clamp electrophysiology relative to control", "assay_type": "functional, Pyramidal neuron", "settings": "in the assay text read “current-clamp” for “voltage-clamp”"}, "Mus musculus [9]": {"test_system": "Mus musculus", "test": "Anticonvulsant activity in CF1 mouse at 100 to 300 mg/kg, ip after 30 mins", "assay_type": "functional, organism-based", "summary_of_the_method": "as §3"}}, "note": "Activity calls are given as the source filed them. The calls are words filed in the database; no cut-off is given here."}
{"molecule": "COC(=O)C1C(=O)C=C(Nc2ccc(I)cc2I)CC1c1ccccc1", "note": "(stereo not drawn)", "values": [{"measurement": "inhibition at 10 µM", "setting": "Hippocampus [1]", "value": 8.5, "unit": "%"}, {"measurement": "inhibition", "setting": "Hippocampus [2]", "value": "inactive"}]}
{"molecule": "CC1CC(=O)C=C(Nc2ccc(Br)cc2Br)C1", "note": "(stereo not drawn)", "values": [{"measurement": "inhibition at 10 µM", "setting": "Hippocampus [1]", "value": 8, "unit": "%"}, {"measurement": "inhibition", "setting": "Hippocampus [2]", "value": "inactive"}]}
{"molecule": "CCOC(=O)C1C(=O)C=C(Nc2ccc(Br)cc2Br)CC1C", "note": "(stereo not drawn)", "values": [{"measurement": "Activity", "setting": "[3]", "value": 47.5, "unit": "%"}, {"measurement": "Activity", "setting": "[4]", "value": 16.6, "unit": "%"}, {"measurement": "Activity", "setting": "Pyramidal neuron", "value": "Active"}, {"measurement": "EC50", "setting": "Hippocampus [5]", "value": 1.9, "unit": "µM"}, {"measurement": "inhibition", "setting": "Hippocampus [5]", "value": "Dose-dependent effect"}, {"measurement": "Activity", "setting": "[6]", "value": 3.9, "unit": "%"}, {"measurement": "inhibition at 10 µM", "setting": "Hippocampus [1]", "value": -34.7, "unit": "%"}, {"measurement": "inhibition", "setting": "Hippocampus [2]", "value": "inactive"}, {"measurement": "Activity", "setting": "Mus musculus [7]", "value": "Active"}, {"measurement": "Activity", "setting": "[8]", "value": 76.3, "unit": "%"}]}
{"molecule": "CCOC(=O)C1C(=O)C=C(Nc2ccc(Cl)cc2Cl)CC1C", "note": "(stereo not drawn)", "values": [{"measurement": "EC50", "setting": "Hippocampus [5]", "value": 10, "unit": "µM"}, {"measurement": "inhibition at 10 µM", "setting": "Hippocampus [1]", "value": -24.6, "unit": "%"}, {"measurement": "inhibition", "setting": "Hippocampus [2]", "value": "inactive"}]}
{"molecule": "CCOC(=O)C1C(=O)C=C(Nc2ccc(I)cc2I)CC1c1ccccc1", "note": "(stereo not drawn)", "values": [{"measurement": "inhibition at 10 µM", "setting": "Hippocampus [1]", "value": 4, "unit": "%"}, {"measurement": "inhibition", "setting": "Hippocampus [2]", "value": "inactive"}]}
{"molecule": "CCOC(=O)C1CCC(Nc2ccc(Br)cc2Br)=CC1=O", "note": "(stereo not drawn)", "values": [{"measurement": "inhibition at 10 µM", "setting": "Hippocampus [1]", "value": 35, "unit": "%"}, {"measurement": "inhibition", "setting": "Hippocampus [2]", "value": "inactive"}]}
{"molecule": "COC(=O)C1C(=O)C=C(Nc2ccc(Br)cc2Br)CC1c1ccccc1", "note": "(stereo not drawn)", "values": [{"measurement": "Activity", "setting": "[3]", "value": 31.2, "unit": "%"}, {"measurement": "Activity", "setting": "[4]", "value": 16.6, "unit": "%"}, {"measurement": "Activity", "setting": "Pyramidal neuron", "value": "Active"}, {"measurement": "EC50", "setting": "Hippocampus [5]", "value": 2.1, "unit": "µM"}, {"measurement": "inhibition", "setting": "Hippocampus [5]", "value": "Dose-dependent effect"}, {"measurement": "Activity", "setting": "[6]", "value": 40, "unit": "%"}, {"measurement": "inhibition at 10 µM", "setting": "Hippocampus [1]", "value": -72.2, "unit": "%"}, {"measurement": "inhibition", "setting": "Hippocampus [2]", "value": "inactive"}, {"measurement": "Activity", "setting": "Mus musculus [7]", "value": "Active"}, {"measurement": "Activity", "setting": "[8]", "value": 39.2, "unit": "%"}]}
{"molecule": "COC(=O)C1C(=O)C=C(Nc2ccc(Br)cc2Br)CC1C", "note": "(stereo not drawn)", "values": [{"measurement": "inhibition at 10 µM", "setting": "Hippocampus [1]", "value": -25, "unit": "%"}, {"measurement": "inhibition", "setting": "Hippocampus [2]", "value": "inactive"}, {"measurement": "Activity", "setting": "Mus musculus [9]", "value": "Active"}]}
{"molecule": "CC1(C)CCC(Nc2ccc(Br)cc2Br)=CC1=O", "values": [{"measurement": "inhibition at 10 µM", "setting": "Hippocampus [1]", "value": -18.2, "unit": "%"}, {"measurement": "inhibition", "setting": "Hippocampus [2]", "value": "inactive"}]}
{"molecule": "O=C1C=C(Nc2ccc(Br)cc2Br)CCC1", "values": [{"measurement": "inhibition at 10 µM", "setting": "Hippocampus [1]", "value": -23.7, "unit": "%"}, {"measurement": "inhibition", "setting": "Hippocampus [2]", "value": "inactive"}]}
